Measured values: publication PMC7658073 (Clinical Pharmacokinetics, 2020)
Marks after values point to notes of the source that are not given here.

Legend:
[1] = target: T1, organic cation transporter 2 (Homo sapiens, UniProt O15244); test: Inhibitory potency towards OCT2; type: in vitro ADME
T1 sequence (O15244 1-555): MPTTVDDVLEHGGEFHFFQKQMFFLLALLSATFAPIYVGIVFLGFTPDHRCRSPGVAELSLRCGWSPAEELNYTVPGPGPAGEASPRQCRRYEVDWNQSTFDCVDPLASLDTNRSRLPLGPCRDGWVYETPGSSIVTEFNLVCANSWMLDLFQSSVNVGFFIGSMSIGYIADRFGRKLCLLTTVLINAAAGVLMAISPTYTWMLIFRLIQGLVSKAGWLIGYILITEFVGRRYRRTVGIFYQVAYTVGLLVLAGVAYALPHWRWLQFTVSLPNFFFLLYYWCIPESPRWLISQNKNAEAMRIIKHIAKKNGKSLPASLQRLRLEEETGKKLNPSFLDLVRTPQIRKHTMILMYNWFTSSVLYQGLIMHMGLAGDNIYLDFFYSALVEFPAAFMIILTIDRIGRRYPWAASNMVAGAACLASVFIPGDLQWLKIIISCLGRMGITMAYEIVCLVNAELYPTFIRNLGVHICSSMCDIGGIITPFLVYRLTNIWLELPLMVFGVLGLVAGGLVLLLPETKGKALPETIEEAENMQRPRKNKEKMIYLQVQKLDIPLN

CYP2B6 = test: CYP induction in cultured human hepatocytes: CYP2B6; type: in vitro ADME; settings: three donors, up to 10,000 μg/L (23.5 µM)
Human mass balance study = type: in vivo; settings: 14C-labeled vericiguat 5 mg oral
How it was run: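 Open-label, non-randomized, non-placebo-controlled study in six healthy male volunteers. Single oral solution of 5 mg [14C]-labelled test compound given fasting. Urine and feces collected up to 336 h and total radioactivity measured as % of dose, summarized descriptively as mean (range). Plasma components expressed as share of total radioactivity AUC.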

[2] = pKa and pH-dependent solubility; type: physicochemical
OATP1B1 = target: T2, OATP1B1 (Homo sapiens, UniProt Q9Y6L6); test: Substrate properties towards OATP1B1; type: in vitro ADME
T2 sequence (Q9Y6L6 1-691): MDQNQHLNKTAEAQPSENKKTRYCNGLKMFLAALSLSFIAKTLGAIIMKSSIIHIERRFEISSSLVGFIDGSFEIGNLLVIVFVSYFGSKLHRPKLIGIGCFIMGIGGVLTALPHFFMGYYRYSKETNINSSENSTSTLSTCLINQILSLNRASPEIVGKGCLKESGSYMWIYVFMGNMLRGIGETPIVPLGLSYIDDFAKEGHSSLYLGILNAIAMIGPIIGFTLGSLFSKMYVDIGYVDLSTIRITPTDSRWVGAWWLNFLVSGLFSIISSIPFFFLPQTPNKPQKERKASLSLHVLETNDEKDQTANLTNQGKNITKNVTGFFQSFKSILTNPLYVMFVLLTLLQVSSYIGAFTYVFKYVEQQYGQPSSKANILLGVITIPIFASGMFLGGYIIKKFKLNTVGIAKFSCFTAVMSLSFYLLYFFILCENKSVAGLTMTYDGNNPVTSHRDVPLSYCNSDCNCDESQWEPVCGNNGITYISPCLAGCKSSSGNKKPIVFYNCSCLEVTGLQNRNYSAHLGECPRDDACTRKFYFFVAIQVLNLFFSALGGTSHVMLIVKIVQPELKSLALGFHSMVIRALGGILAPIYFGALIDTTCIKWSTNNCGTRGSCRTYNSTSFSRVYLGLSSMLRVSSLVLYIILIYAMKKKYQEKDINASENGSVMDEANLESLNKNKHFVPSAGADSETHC

UGT2B7 = target: T3, UGT2B7 (Homo sapiens, UniProt P16662); test: Inhibitory potency towards UGT isoforms: UGT2B7; type: in vitro ADME
T3 sequence (P16662 24-529): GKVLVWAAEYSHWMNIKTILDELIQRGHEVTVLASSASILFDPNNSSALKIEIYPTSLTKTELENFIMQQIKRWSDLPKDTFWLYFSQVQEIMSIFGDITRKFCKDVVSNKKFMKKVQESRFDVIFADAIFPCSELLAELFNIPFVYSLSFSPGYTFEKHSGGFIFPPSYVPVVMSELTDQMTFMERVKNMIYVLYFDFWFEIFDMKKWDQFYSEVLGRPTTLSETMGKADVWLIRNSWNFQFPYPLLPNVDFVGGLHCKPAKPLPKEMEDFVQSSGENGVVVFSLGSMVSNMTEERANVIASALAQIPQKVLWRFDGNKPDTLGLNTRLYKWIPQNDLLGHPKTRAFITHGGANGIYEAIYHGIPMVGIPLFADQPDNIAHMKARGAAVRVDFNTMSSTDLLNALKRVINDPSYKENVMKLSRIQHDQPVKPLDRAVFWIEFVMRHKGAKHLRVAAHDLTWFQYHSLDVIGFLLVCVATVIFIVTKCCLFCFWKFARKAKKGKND

MATE1 = target: T4, MATE1 (Homo sapiens, UniProt Q96FL8); test: Inhibitory potency towards MATE1; type: in vitro ADME
T4 sequence (Q96FL8 1-570): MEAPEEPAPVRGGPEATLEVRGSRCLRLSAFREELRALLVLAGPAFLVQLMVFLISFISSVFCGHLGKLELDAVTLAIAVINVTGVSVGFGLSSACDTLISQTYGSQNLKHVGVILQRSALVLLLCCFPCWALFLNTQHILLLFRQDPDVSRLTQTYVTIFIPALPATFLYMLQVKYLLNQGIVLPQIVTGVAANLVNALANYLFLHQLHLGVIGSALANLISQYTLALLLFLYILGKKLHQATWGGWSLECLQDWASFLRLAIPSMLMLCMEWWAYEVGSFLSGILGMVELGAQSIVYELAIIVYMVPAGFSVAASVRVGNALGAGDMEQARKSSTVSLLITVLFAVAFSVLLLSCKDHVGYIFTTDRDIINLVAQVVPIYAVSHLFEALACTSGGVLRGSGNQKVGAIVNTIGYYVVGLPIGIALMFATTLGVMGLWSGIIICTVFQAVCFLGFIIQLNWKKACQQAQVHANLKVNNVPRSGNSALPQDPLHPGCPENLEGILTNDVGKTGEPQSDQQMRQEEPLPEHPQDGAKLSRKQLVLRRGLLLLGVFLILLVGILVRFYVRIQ

[3] = cited from earlier work
[4] = % of dose, listed as vericiguat

IC50 [1]: > 5 µM
Induction of CYP2B6 (CYP2B6): no significant induction
Share of total radioactivity AUC in human plasma (Human mass balance study): 27%
Excretion in feces (range) (Human mass balance study; % of dose): 42.6 (38.3–46.5) %
Excretion in urine (range) (Human mass balance study; % of dose): 9.0 (6.1–16.1) %
Total excretion of analyte (urine plus feces) (range) (Human mass balance study; % of dose): 51.6 (46.0–62.6) %
Excretion in feces (range) (Human mass balance study; [4]): 43%
Excretion in urine (range) (Human mass balance study; [4]): 9.0%
Radioactivity excreted via feces (Human mass balance study; % of dose, mean (range)): 45.2 (40.1–49.9) %
Radioactivity excreted via urine (Human mass balance study; % of dose, mean (range)): 53.1^b (49.9–56.1) %
pKa [2]: 4.7
Substrate of OATP1B1 (OATP1B1): not a substrate
IC50 (UGT2B7): > 50 µM
IC50 (MATE1): > 10 µM
SMILES: COC(=O)Nc1c(N)nc(-c2nn(Cc3ccccc3F)c3ncc(F)cc23)nc1N [Vericiguat]
pH dependence of solubility [2]: lower in neutral conditions compared with acidic conditions
Permeability [3]: highly permeable
Solubility [3]: low-soluble
